The values that follow come from ChEMBL document CHEMBL1914341, “Anti-tumoral activities of dioncoquinones B and C and related naphthoquinones gained from total synthesis or isolation from plants” (Eur J Med Chem, 2011).

A short description of test [1]: Cytotoxicity against human INA-6 cells assessed as viable fractions using annexin V-FITC/propidium iodide staining by flow cytometry. In kind it is functional, cell-based. A digest of the protocol:
(§1)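 Human multiple myeloma INA-6 cells or mononuclear cells from peripheral blood of healthy donors exposed to a range of compound concentrations. Viable fraction taken as annexin V/PI double-negative cells; EC50 derived.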

For the next test, the system named is PBMC. Briefly: Cytotoxicity against human PBMC cells assessed as viable fractions using annexin V-FITC/propidium iodide staining by flow cytometry. In kind it is cell-based. The gist of the method: as §1
For orientation: In flow cytometry, cells or beads pass a laser one at a time.

Consider `CC1=CC(=O)c2c(ccc(O)c2O)C1=O`, for which the results for the EC50 (in test [1]; in the test with PBMC) were 75 µM and 100 µM, respectively. The matching figures for `COc1cccc2c1C(=O)C=C(C)C2=O`: 4 µM and 16 µM.

Regarding `CC1=C(O)C(=O)c2cc(O)c(O)cc2C1=O`, the EC50 (commonly the concentration needed to bring the measured effect to its halfway point) in test [1] is 52 µM.

`CC1=C(O)C(=O)c2c(O)ccc(O)c2C1=O`: in test [1], the EC50 was more than 100 µM. With `COc1ccc2c(c1OC)C(=O)C=C(C)C2=O`, the EC50 was found to be 15 µM in test [1] and 13 µM with PBMC. For `COc1ccc2c(c1OC)C(=O)C(O)=C(C)C2=O`, the concentration for a half-maximal effect (EC50) in test [1] was more than 100 µM. As for `COc1cc2c(c(OC)c1OC)C(=O)C=C(C)C2=O`, the values for the EC50 (in test [1]; in the test on PBMC) were 8 µM and 7.5 µM, respectively. As for `COc1cc2c(c(OC)c1OC)C(=O)C(O)=C(C)C2=O`, in test [1], the EC50 was more than 100 µM. For `CC1=C(O)C(=O)c2c(cc(O)c(O)c2O)C1=O`, the EC50 in test [1] is 7 µM; in the test with PBMC, 70 µM.

For the molecule `COc1cc2c(cc1OC)C(=O)C(C)=CC2=O`, the EC50 in test [1] was determined as 6 µM; in the test on PBMC, 6.5 µM. With `CC1=C(O)C(=O)c2cc(O)ccc2C1=O`, the EC50 in test [1] is more than 100 µM. In the case of `CC1=CC(=O)c2cc(O)ccc2C1=O`, the 50% effective concentration (EC50) in test [1] came to 13 µM; with PBMC it was 17 µM. For `COc1ccc2c(c1)C(=O)C(O)=C(C)C2=O` the same measures were more than 100 µM and 50 µM. For `COc1ccc2c(c1O)C(=O)C(O)=C(C)C2=O`, the concentration for a half-maximal effect (EC50) in test [1] was more than 100 µM. Same read-out and setting: next, `COC1=C(C)C(=O)c2ccc(O)c(O)c2C1=O`: more than 100 µM. Same read-out and setting: next, `COc1cc2c(cc1OC)C(=O)C(O)=C(C)C2=O`: more than 100 µM; `CC1=C(O)C(=O)c2c(ccc(O[C@@H]3O[C@H](CO)[C@@H](O)[C@H](O)[C@H]3O)c2O)C1=O` [DIONCOQUINONE A]: 29 µM; `CC1=C(O)C(=O)c2c(ccc(O)c2O)C1=O` [DIONCOQUINONE B]: 11 µM.

Turning to `COc1cc2c(c(O)c1O)C(=O)C(O)=C(C)C2=O` [DIONCOQUINONE C], in test [1], the EC50 worked out at 14 µM. Still for that read-out and setting: the result for `COC1=C(C)C(=O)c2cc(OC)c(O)c(O)c2C1=O` [DIONCOQUINONE D] reads 80 µM; that for `COc1c(O)cc2c(c1O)C(=O)C(O)=C(C)C2=O` [DIONCOQUINONE E], 100 µM. Still for that read-out and setting: next, `CC1=C(O)C(=O)c2c(O)cccc2C1=O` [DROSERONE]: more than 100 µM. Consider `N[C@@H](Cc1ccc(N(CCCl)CCCl)cc1)C(=O)O` [MELPHALAN], for which the EC50 in test [1] was 2 µM; in the test with PBMC, 3 µM. For `CC1=CC(=O)c2c(O)cccc2C1=O` [PLUMBAGIN] the same measures were 0.8 µM and 0.8 µM.
